Reference: ChEMBL document CHEMBL3259741, “Three new cucurbitane triterpenoids from Hemsleya penxianensis and their cytotoxic activities” (Bioorg Med Chem Lett, 2014)
Values after ≈ are worked out from the molar mass of the structure shown.

Experiments:
Type in all cases: functional, cell-based
[1] = Cytotoxicity against human H460 cells after 48 hrs by MTT assay; settings: NCI-H460, 48 h
Procedure, shortened: (§1)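 Cells in RPMI1640 with 15% FBS were trypsinized (0.25%) and seeded at 1 × 10^5/mL, then incubated 24 h at 37 °C in 5% CO2. Agents were added at final concentrations of 50, 10, 2, 0.4 and 0.08 for a further 48 h. MTT (0.5%) was applied for 4 h, formazan dissolved in DMSO, and OD read at 570 nm. % inhibition = (OD0−ODS)/OD0; IC50 was taken as 50% growth inhibition. Mean of three experiments in triplicate.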

SW-620 = test: Cytotoxicity against human SW620 cells after 48 hrs by MTT assay; settings: SW-620, 48 h; procedure, shortened: as §1
COLO 205 = test: Cytotoxicity against human COLO205 cells after 48 hrs by MTT assay; settings: COLO 205, 48 h
Procedure, shortened: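 COLO205 cells were grown in RPMI1640 with 15% FBS, seeded at 2 × 10^5/mL, and incubated 24 h at 37 °C in 5% CO2. Agents were then given at final 50, 10, 2, 0.4 and 0.08 for 48 h. Read-out used 0.5% MTT for 4 h, DMSO solubilization and OD at 570 nm. Inhibition = (OD0−ODS)/OD0; IC50 = concentration giving 50% inhibition. Mean of three experiments in triplicate.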

Row | Compound | IC50 [1] | IC50 (SW-620) | IC50 (COLO 205)
1 | CC(=O)O[C@@H]1C[C@@]2(C)[C@@H]3CC=C4[C@@H](C[C@H](O)[C@@H](O)C4(C)C)[C@]3(C)C(=O)C[C@]2(C)[C@H]1C(C)(O)C(=O)/C=C/C(C)(C)O (stereo partly drawn) | 3.43 µg/mL (≈ 6.12 µM) | 0.42 µg/mL (≈ 0.749 µM) | 0.44 µg/mL (≈ 0.785 µM)
2 | CC(=O)OC(C)(C)CCC(=O)[C@](C)(O)[C@H]1[C@H](O)C[C@@]2(C)[C@@H]3CC=C4[C@@H](C[C@H](O)[C@@H](O)C4(C)C)[C@]3(C)C(=O)C[C@]12C [HEMSLECIN A] | 11.5 µg/mL (≈ 20.5 µM) | 1.11 µg/mL (≈ 1.97 µM) | 1.09 µg/mL (≈ 1.94 µM)
3 | C/C(C=O)=C\CC[C@@H](C)[C@H]1CC[C@@]2(C)[C@@H]3CC=C4[C@@H](CC[C@H](O[C@@H]5O[C@H](CO)[C@@H](O)[C@H](O)[C@H]5O)C4(C)C)[C@]3(C)C(=O)C[C@]12C | 0.46 µg/mL (≈ 0.746 µM) | 0.64 µg/mL (≈ 1.04 µM) | 0.78 µg/mL (≈ 1.26 µM)
4 | C[C@H](CCC=C(CO)CO)[C@H]1CC[C@@]2(C)[C@@H]3CC=C4[C@@H](CC[C@H](O[C@@H]5O[C@H](CO)[C@@H](O)[C@H](O)[C@H]5O)C4(C)C)[C@]3(C)[C@H](O)C[C@]12C | 2.96 µg/mL (≈ 4.65 µM) | 1.99 µg/mL (≈ 3.12 µM) | 3.84 µg/mL (≈ 6.03 µM)
5 | CC(=O)O[C@@H]1C[C@@]2(C)[C@@H]3CC=C4[C@@H](C[C@H](O[C@@H]5O[C@H](CO)[C@@H](O)[C@H](O)[C@H]5O)[C@@H](O)C4(C)C)[C@]3(C)C(=O)C[C@]2(C)[C@H]1C(C)(O)C(=O)/C=C/C(C)(C)OC(C)=O (stereo partly drawn) | 8.55 µg/mL (≈ 11.2 µM) | 6.63 µg/mL (≈ 8.67 µM) | 24.9 µg/mL (≈ 32.6 µM)
6 | CC(C)(O)CCC(=O)[C@](C)(O)[C@H]1[C@H](O)C[C@@]2(C)[C@@H]3CC=C4[C@@H](C[C@H](O)[C@@H](O)C4(C)C)[C@]3(C)C(=O)C[C@]12C | 7.09 µg/mL (≈ 13.6 µM) | 1.03 µg/mL (≈ 1.98 µM) | 0.64 µg/mL (≈ 1.23 µM)
